Measured values taken from ChEMBL document CHEMBL5724801, “EUbOPEN Chemogenomics Library - Multiplex” (2024).
Where “and” joins values, the source holds several entries; their conditions need not be identical. Equal values may be shown once.

Test system: U2OS
Assay: Multiplex assay against U2OS
Format: toxicity, cell-based
Conditions: human
How it was run: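 Live cells were stained at seeding with Hoechst33342, BioTracker Green Microtubule Cytoskeleton Dye, MitoTracker Red and Annexin V Alexa Fluor 680. Following compound addition, they were imaged on a CQ1 microscope at 37°C and 5% CO2 and gated by CellPathfinder machine learning into Hoechst high-intensity objects or normal cells, with normal cells split into healthy, pyknosed or fragmented nuclei and pyknosed cells into mitotic or apoptotic. Tubulin, mitochondrial-mass and membrane-permeability phenotypes are per cents of healthy-nucleus cells.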

[1] = 12 h, 1 µM, compound concentration 1 uM
[2] = 12 h, 10 µM, compound concentration 10 uM
[3] = 24 h, 1 µM, compound concentration 1 uM
[4] = 24 h, 10 µM, compound concentration 10 uM
[5] = 48 h, 1 µM, compound concentration 1 uM
[6] = 48 h, 10 µM, compound concentration 10 uM

Compound: Cc1sc2c(c1C)C(c1ccc(Cl)cc1)=N[C@@H](CC(=O)NCCCCCCCCNC(=O)COc1cccc3c1C(=O)N(C1CCC(=O)NC1=O)C3=O)c1nnc(C)n1-2 (some centres not stated)
- Population Apoptotic (%) [1]: 93% and 87%
- Population Healthy Nuclei (%) [1]: 49% and 80%
- Population Hoechst High Intensity Objects (%) [1]: 11% and 0%
- Population Membrane Permeable-Phenotype (%) [1]: 9% and 5%
- Population Mitochondria Different-Phenotype (%) [1]: 4% and 1%
- Population Mitotic Cells (%) [1]: 6% and 12%
- Population Normal (%) [1]: 88% and 99%
- Population Pyknosed Nuclei (%) [1]: 6% and 5%
- Population Tubulin-Different-Phenotype (%) [1]: 5% and 3%
- Total Cell Count [1]: 269 and 136
- Population Apoptotic (%) [2]: 86% and 100%
- Population Fragmented Nuclei (%) [2]: 31% and 19%
- Population Healthy Nuclei (%) [2]: 55% and 75%
- Population Hoechst High Intensity Objects (%) [2]: 5% and 0%
- Population Mitochondria Different-Phenotype (%) [2]: 4% and 12%
- Population Mitotic Cells (%) [2]: 13% and 0%
- Population Normal (%) [2]: 94% and 99%
- Population Pyknosed Nuclei (%) [2]: 13% and 4%
- Population Tubulin-Different-Phenotype (%) [2]: 0% and 12%
- Total Cell Count [2]: 233 and 117
- Population Apoptotic (%) [3]: 100% and 92%
- Population Healthy Nuclei (%) [3]: 51% and 80%
- Population Hoechst High Intensity Objects (%) [3]: 11% and 2%
- Population Membrane Permeable-Phenotype (%) [3]: 8% and 5%
- Population Mitochondria Different-Phenotype (%) [3]: 3% and 2%
- Population Mitotic Cells (%) [3]: 0% and 7%
- Population Normal (%) [3]: 88% and 97%
- Population Pyknosed Nuclei (%) [3]: 6% and 7%
- Population Tubulin-Different-Phenotype (%) [3]: 5% and 4%
- Total Cell Count [3]: 297 and 174
- Population Apoptotic (%) [4]: 100%
- Population Fragmented Nuclei (%) [4]: 34% and 27%
- Population Healthy Nuclei (%) [4]: 53% and 65%
- Population Hoechst High Intensity Objects (%) [4]: 8% and 0%
- Population Mitochondria Different-Phenotype (%) [4]: 5% and 9%
- Population Mitotic Cells (%) [4]: 0%
- Population Normal (%) [4]: 91% and 99%
- Population Pyknosed Nuclei (%) [4]: 12% and 7%
- Total Cell Count [4]: 245 and 130
- Population Apoptotic (%) [5]: 91% and 90%
- Population Fragmented Nuclei (%) [5]: 35% and 12%
- Population Healthy Nuclei (%) [5]: 53% and 79%
- Population Hoechst High Intensity Objects (%) [5]: 10% and 1%
- Population Membrane Permeable-Phenotype (%) [5]: 6% and 4%
- Population Mitochondria Different-Phenotype (%) [5]: 1%
- Population Mitotic Cells (%) [5]: 8% and 9%
- Population Normal (%) [5]: 89% and 98%
- Population Pyknosed Nuclei (%) [5]: 10% and 7%
- Population Tubulin-Different-Phenotype (%) [5]: 2% and 1%
- Total Cell Count [5]: 353 and 270
- Population Apoptotic (%) [6]: 100%
- Population Fragmented Nuclei (%) [6]: 36% and 25%
- Population Healthy Nuclei (%) [6]: 51% and 70%
- Population Hoechst High Intensity Objects (%) [6]: 7% and 2%
- Population Membrane Permeable-Phenotype (%) [6]: 9% and 10%
- Population Mitochondria Different-Phenotype (%) [6]: 4%
- Population Mitotic Cells (%) [6]: 0%
- Population Normal (%) [6]: 92% and 97%
- Population Pyknosed Nuclei (%) [6]: 12% and 4%
- Population Tubulin-Different-Phenotype (%) [6]: 4% and 7%
- Total Cell Count [6]: 289 and 179

Compound: CN1CCN(c2nc3cc(C(F)(F)F)ccc3n3cccc23)CC1.O=C(O)/C=C\C(=O)O.O=C(O)/C=C\C(=O)O
- Population Apoptotic (%) [1]: 77% and 100%
- Population Fragmented Nuclei (%) [1]: 17% and 18%
- Population Healthy Nuclei (%) [1]: 75% and 73%
- Population Hoechst High Intensity Objects (%) [1]: 1% and 0%
- Population Membrane Permeable-Phenotype (%) [1]: 4% and 8%
- Population Mitochondria Different-Phenotype (%) [1]: 0% and 2%
- Population Mitotic Cells (%) [1]: 22% and 0%
- Population Normal (%) [1]: 98% and 99%
- Population Pyknosed Nuclei (%) [1]: 6% and 8%
- Population Tubulin-Different-Phenotype (%) [1]: 1% and 3%
- Total Cell Count [1]: 266 and 111
- Population Apoptotic (%) [2]: 66% and 88%
- Population Fragmented Nuclei (%) [2]: 31% and 25%
- Population Healthy Nuclei (%) [2]: 53% and 68%
- Population Hoechst High Intensity Objects (%) [2]: 1% and 2%
- Population Membrane Permeable-Phenotype (%) [2]: 18% and 13%
- Population Mitochondria Different-Phenotype (%) [2]: 45% and 41%
- Population Mitotic Cells (%) [2]: 33% and 11%
- Population Normal (%) [2]: 98% and 97%
- Population Pyknosed Nuclei (%) [2]: 15% and 6%
- Population Tubulin-Different-Phenotype (%) [2]: 19% and 21%
- Total Cell Count [2]: 218 and 135
- Population Apoptotic (%) [3]: 85% and 92%
- Population Fragmented Nuclei (%) [3]: 17% and 13%
- Population Healthy Nuclei (%) [3]: 73% and 77%
- Population Hoechst High Intensity Objects (%) [3]: 2% and 0%
- Population Membrane Permeable-Phenotype (%) [3]: 5% and 8%
- Population Mitochondria Different-Phenotype (%) [3]: 1% and 4%
- Population Mitotic Cells (%) [3]: 14% and 7%
- Population Normal (%) [3]: 97% and 99%
- Population Pyknosed Nuclei (%) [3]: 9%
- Population Tubulin-Different-Phenotype (%) [3]: 3% and 4%
- Total Cell Count [3]: 300 and 136
- Population Apoptotic (%) [4]: 76% and 78%
- Population Fragmented Nuclei (%) [4]: 31% and 19%
- Population Healthy Nuclei (%) [4]: 57% and 71%
- Population Hoechst High Intensity Objects (%) [4]: 3%
- Population Membrane Permeable-Phenotype (%) [4]: 16% and 17%
- Population Mitochondria Different-Phenotype (%) [4]: 41% and 36%
- Population Mitotic Cells (%) [4]: 24% and 21%
- Population Normal (%) [4]: 96%
- Population Pyknosed Nuclei (%) [4]: 10% and 9%
- Population Tubulin-Different-Phenotype (%) [4]: 14% and 16%
- Total Cell Count [4]: 244 and 156
- Population Apoptotic (%) [5]: 87% and 85%
- Population Fragmented Nuclei (%) [5]: 14% and 17%
- Population Healthy Nuclei (%) [5]: 77% and 75%
- Population Hoechst High Intensity Objects (%) [5]: 2% and 1%
- Population Membrane Permeable-Phenotype (%) [5]: 4% and 6%
- Population Mitochondria Different-Phenotype (%) [5]: 0% and 5%
- Population Mitotic Cells (%) [5]: 12% and 14%
- Population Normal (%) [5]: 97% and 98%
- Population Pyknosed Nuclei (%) [5]: 7%
- Population Tubulin-Different-Phenotype (%) [5]: 2% and 3%
- Total Cell Count [5]: 447 and 187
- Population Apoptotic (%) [6]: 78% and 81%
- Population Fragmented Nuclei (%) [6]: 31% and 21%
- Population Healthy Nuclei (%) [6]: 52% and 67%
- Population Hoechst High Intensity Objects (%) [6]: 4% and 3%
- Population Membrane Permeable-Phenotype (%) [6]: 16% and 10%
- Population Mitochondria Different-Phenotype (%) [6]: 17% and 16%
- Population Mitotic Cells (%) [6]: 21% and 18%
- Population Normal (%) [6]: 95% and 96%
- Population Pyknosed Nuclei (%) [6]: 16% and 11%
- Population Tubulin-Different-Phenotype (%) [6]: 12% and 9%
- Total Cell Count [6]: 299 and 202
